Drawing on ChEMBL document CHEMBL1140036, “Novel glucagon receptor antagonists with improved selectivity over the glucose-dependent insulinotropic polypeptide receptor” (J Med Chem, 2008), this text covers IC50, Ratio IC50 and Activity for 6 molecules.

Active and inactive are the calls of the source. The rule behind the calls is not given here.

Sequence of Glucagon-like peptide 1 receptor (P43220 whole entry): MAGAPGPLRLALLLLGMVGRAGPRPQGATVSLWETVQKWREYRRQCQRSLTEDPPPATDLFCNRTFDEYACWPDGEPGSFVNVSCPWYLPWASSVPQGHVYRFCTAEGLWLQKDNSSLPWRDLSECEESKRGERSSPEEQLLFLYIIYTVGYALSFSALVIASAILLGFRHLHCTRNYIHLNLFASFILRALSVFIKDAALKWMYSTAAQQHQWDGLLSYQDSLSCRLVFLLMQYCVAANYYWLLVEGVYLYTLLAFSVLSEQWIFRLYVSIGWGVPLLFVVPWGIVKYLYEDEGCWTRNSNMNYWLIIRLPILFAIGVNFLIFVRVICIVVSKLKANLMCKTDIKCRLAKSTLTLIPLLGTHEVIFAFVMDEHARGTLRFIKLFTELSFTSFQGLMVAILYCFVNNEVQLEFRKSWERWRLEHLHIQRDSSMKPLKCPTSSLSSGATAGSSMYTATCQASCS
Sequence of Glucagon receptor (Homo sapiens, UniProt P47871) (P47871 whole entry): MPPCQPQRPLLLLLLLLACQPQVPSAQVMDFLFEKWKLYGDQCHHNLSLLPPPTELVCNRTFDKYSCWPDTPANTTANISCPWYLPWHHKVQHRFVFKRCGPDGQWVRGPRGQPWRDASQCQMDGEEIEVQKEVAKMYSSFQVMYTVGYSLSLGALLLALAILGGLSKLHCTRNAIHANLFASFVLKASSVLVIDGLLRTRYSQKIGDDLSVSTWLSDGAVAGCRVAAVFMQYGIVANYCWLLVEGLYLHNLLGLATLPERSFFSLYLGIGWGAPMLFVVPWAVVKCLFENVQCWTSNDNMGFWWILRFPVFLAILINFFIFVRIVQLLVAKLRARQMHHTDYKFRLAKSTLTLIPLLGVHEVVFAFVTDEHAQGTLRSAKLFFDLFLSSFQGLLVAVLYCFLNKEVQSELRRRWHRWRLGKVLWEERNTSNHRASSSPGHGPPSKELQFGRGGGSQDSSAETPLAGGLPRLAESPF
Sequence of Glucagon receptor (Rattus norvegicus, UniProt P30082) (P30082 whole entry): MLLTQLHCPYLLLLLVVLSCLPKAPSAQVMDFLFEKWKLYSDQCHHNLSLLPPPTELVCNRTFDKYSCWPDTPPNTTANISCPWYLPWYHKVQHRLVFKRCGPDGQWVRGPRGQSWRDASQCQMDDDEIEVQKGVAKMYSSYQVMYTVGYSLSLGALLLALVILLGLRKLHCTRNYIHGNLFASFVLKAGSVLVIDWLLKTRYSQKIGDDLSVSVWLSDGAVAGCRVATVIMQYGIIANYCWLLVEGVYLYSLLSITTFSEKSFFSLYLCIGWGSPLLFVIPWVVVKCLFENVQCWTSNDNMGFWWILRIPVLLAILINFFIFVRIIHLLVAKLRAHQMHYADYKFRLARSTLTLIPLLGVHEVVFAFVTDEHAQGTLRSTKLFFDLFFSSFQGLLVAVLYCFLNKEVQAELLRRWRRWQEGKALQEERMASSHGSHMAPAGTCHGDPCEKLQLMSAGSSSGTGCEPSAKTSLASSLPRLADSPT

In the first assay the test system is Hepatocyte. Description: Inhibition of glucagon-stimulated glycogenolysis in rat hepatocytes. The assay is classed as functional, cell-based. The essentials:
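Isolated, cultured primary rat hepatocytes were loaded with glycogen and stimulated with 0.5 nM glucagon plus increasing compound concentrations in medium containing 0.1% HSA. Glucose released into the medium was measured after 60 min, and IC50 was derived.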
Consider `O=C(O)CCNC(=O)c1ccc(CN(C(=O)Nc2cc(Cl)cc(Cl)c2)c2ccc(C3=CCCCC3)cc2)cc1`, for which the IC50 was determined as 820 nM.

The subject of the next assay is BHK. The assay can be described thus: Selectivity ratio of IC50 for human cloned GluR to IC50 for human cloned GLP1R expressed in BHK cells. It is filed as cell-based.
`O=C(O)CCNC(=O)c1ccc(CN(C(=O)Nc2cc(Cl)cc(Cl)c2)c2ccc(C3=CCCCC3)cc2)cc1`: the Ratio IC50 was determined as 400.

In a further assay the target is T1, Gastric inhibitory polypeptide receptor (Rattus norvegicus, UniProt P43219).
T1 sequence (P43219 whole entry): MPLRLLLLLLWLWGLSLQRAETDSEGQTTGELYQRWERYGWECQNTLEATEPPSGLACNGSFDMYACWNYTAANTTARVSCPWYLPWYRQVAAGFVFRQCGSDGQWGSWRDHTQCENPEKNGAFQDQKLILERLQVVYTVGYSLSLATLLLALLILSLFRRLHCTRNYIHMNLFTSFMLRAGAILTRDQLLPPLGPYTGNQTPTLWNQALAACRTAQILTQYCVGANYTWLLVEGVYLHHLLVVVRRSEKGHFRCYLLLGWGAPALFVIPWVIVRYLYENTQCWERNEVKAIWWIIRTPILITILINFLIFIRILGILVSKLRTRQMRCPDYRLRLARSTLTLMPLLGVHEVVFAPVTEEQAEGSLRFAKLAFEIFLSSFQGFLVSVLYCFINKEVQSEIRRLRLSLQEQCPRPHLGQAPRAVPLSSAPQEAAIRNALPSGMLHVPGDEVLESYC
Description: Binding affinity to GIPR in rat liver membrane. It is filed as cell membranes.
For `CC(C)(C)C1CCC(N(Cc2ccc(C(=O)NCCC(=O)O)cc2)C(=O)Nc2ccc(OC(F)(F)F)cc2)CC1` (configuration not stated), the IC50 amounted to 42 nM.
Still for that read-out and setting: the value for `O=C(O)CCNC(=O)c1ccc(CN(C(=O)Nc2cc(Cl)cc(Cl)c2)c2ccc(C3=CCCCC3)cc2)cc1` was 216 nM.

The target in the next assay is Glucagon receptor (Homo sapiens, UniProt P47871). Description: Binding affinity to human cloned GluR expressed in BHK cells. The assay is classed as cell-based. Put shortly:
(§1)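 Competitive binding on purified plasma membranes from BHK cells expressing the cloned human receptor (glucagon, GIP or GLP-1 receptor). The glucagon receptor protocol follows earlier published work, and the GIP and GLP-1 assays were done the same way.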
In the case of `CC(C)(C)[C@H]1CC[C@H](N(Cc2ccc(C(=O)NC[C@H](O)C(=O)O)cc2)C(=O)Nc2cc(C(F)(F)F)cc(C(F)(F)F)c2)CC1`, the IC50 is 82 nM. This lies in the double-digit nanomolar range.
On the same count and under the same terms, to `CO[C@H](CNC(=O)c1ccc(CN(C(=O)Nc2cc(Cl)cc(Cl)c2)c2ccc(C3=CCCCC3)cc2)cc1)C(=O)O` belongs 693 nM; to `O=C(NC[C@@H](O)C(=O)O)c1ccc(CN(C(=O)Nc2cccc(Cl)c2)c2ccc(C3=CCCCC3)cc2)cc1`, 14 nM.
Same read-out and setting: to `CC(C)(C)C1CCC(N(Cc2ccc(C(=O)NCCC(=O)O)cc2)C(=O)Nc2ccc(OC(F)(F)F)cc2)CC1` (configuration not stated) belongs 23.4 nM.
The same measure, in the same setting: the value for `O=C(O)CCNC(=O)c1ccc(CN(C(=O)Nc2cc(Cl)cc(Cl)c2)c2ccc(C3=CCCCC3)cc2)cc1` was 12 nM; that for `O=C(NCC(O)C(=O)O)c1ccc(CN(C(=O)Nc2cc(Cl)cc(Cl)c2)c2ccc(C3=CCCCC3)cc2)cc1` (racemic) was 14 nM.

In a further assay the test system is Pancreas. Description: Inhibition of GIP-stimulated insulin secretion in rat pancreas. It is filed as functional, tissue-based. The essentials: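 Isolated perfused rat pancreas: 80 mg/dL glucose at 1-4 min, then 160 mg/dL glucose with compound at 5-50 min, and 500 pM GIP infused at 15-34 min. Portal outflow was collected each minute and insulin measured by radioimmunoassay; n = 4 per group.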
On to `CC(C)(C)C1CCC(N(Cc2ccc(C(=O)NCCC(=O)O)cc2)C(=O)Nc2ccc(OC(F)(F)F)cc2)CC1` (configuration not stated), for which the result was Active.
Same read-out and setting: the value for `O=C(O)CCNC(=O)c1ccc(CN(C(=O)Nc2cc(Cl)cc(Cl)c2)c2ccc(C3=CCCCC3)cc2)cc1` was “Active”.

The next assay has as its target Glucagon receptor (Rattus norvegicus, UniProt P30082). Description: Binding affinity to GlucR in rat liver membrane. It is filed as cell membranes. The essentials:
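Competitive binding on isolated rat liver membrane preparations, run by the same protocol as the human glucagon receptor binding assay.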
The molecule `CC(C)(C)C1CCC(N(Cc2ccc(C(=O)NCCC(=O)O)cc2)C(=O)Nc2ccc(OC(F)(F)F)cc2)CC1` (configuration not stated) yielded an IC50 of 23 nM.
On the same count and under the same terms, the value for `O=C(O)CCNC(=O)c1ccc(CN(C(=O)Nc2cc(Cl)cc(Cl)c2)c2ccc(C3=CCCCC3)cc2)cc1` was 36 nM.

The subject of another assay is Hepatocyte. Description: Inhibition of basal glycogenolysis in rat hepatocytes up to 25 uM. It is filed as functional, cell-based. Put shortly:
(§2)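 Glycogen-loaded cultured primary rat hepatocytes, either unstimulated (basal) or adrenaline-stimulated, in medium with 0.1% HSA. Compounds were tested at concentrations up to 25 µM, and glycogenolysis was read as glucose release.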
As for `O=C(O)CCNC(=O)c1ccc(CN(C(=O)Nc2cc(Cl)cc(Cl)c2)c2ccc(C3=CCCCC3)cc2)cc1`, the outcome was inactive.

A further assay deals with T2, Gastric inhibitory polypeptide receptor (Homo sapiens, UniProt P48546).
T2 sequence (P48546 whole entry): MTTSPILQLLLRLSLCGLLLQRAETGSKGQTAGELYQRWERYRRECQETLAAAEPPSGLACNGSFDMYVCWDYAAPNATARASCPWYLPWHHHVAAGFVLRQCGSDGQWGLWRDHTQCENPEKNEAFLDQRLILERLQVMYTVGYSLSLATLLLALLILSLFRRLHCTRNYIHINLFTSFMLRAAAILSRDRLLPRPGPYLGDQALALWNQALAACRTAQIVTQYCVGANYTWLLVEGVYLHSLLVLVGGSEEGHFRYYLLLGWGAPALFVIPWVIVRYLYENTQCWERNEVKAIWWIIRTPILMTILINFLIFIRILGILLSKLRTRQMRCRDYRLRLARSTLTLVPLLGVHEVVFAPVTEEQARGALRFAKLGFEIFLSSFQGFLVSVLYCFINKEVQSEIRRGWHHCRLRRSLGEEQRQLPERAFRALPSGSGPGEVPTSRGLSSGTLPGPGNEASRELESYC
Description: Binding affinity to human cloned GIPR expressed in BHK cells. It is filed as cell-based. Put shortly: as §1
In turn, `CC(C)(C)[C@H]1CC[C@H](N(Cc2ccc(C(=O)NC[C@H](O)C(=O)O)cc2)C(=O)Nc2cc(C(F)(F)F)cc(C(F)(F)F)c2)CC1` came in with an IC50 of 373 nM.
Regarding `CO[C@H](CNC(=O)c1ccc(CN(C(=O)Nc2cc(Cl)cc(Cl)c2)c2ccc(C3=CCCCC3)cc2)cc1)C(=O)O`, the concentration for half-maximal inhibition (IC50) turned out to be 3020 nM.
`O=C(NC[C@@H](O)C(=O)O)c1ccc(CN(C(=O)Nc2cccc(Cl)c2)c2ccc(C3=CCCCC3)cc2)cc1`: the IC50 was 406 nM.
For `CC(C)(C)C1CCC(N(Cc2ccc(C(=O)NCCC(=O)O)cc2)C(=O)Nc2ccc(OC(F)(F)F)cc2)CC1` (configuration not stated), the IC50 was found to be 28.3 nM.
Same read-out and setting: to `O=C(O)CCNC(=O)c1ccc(CN(C(=O)Nc2cc(Cl)cc(Cl)c2)c2ccc(C3=CCCCC3)cc2)cc1` belongs 64 nM.
In turn, `O=C(NCC(O)C(=O)O)c1ccc(CN(C(=O)Nc2cc(Cl)cc(Cl)c2)c2ccc(C3=CCCCC3)cc2)cc1` (racemic) returned an IC50 of 701 nM.

A further assay deals with Hepatocyte. Description: Increase in lactate production in rat hepatocytes. The assay is classed as functional, cell-based.
On to `O=C(O)CCNC(=O)c1ccc(CN(C(=O)Nc2cc(Cl)cc(Cl)c2)c2ccc(C3=CCCCC3)cc2)cc1`, for which the result was Active.

In a further assay the test system is Hepatocyte. Description: Inhibition of adrenaline-stimulated glycogenolysis in rat hepatocytes up to 25 uM. The assay is classed as functional, cell-based. Put shortly: as §2
For the molecule `O=C(O)CCNC(=O)c1ccc(CN(C(=O)Nc2cc(Cl)cc(Cl)c2)c2ccc(C3=CCCCC3)cc2)cc1`, the result was inactive.

The next assay concerns the target Glucagon-like peptide 1 receptor (Homo sapiens, UniProt P43220). Description: Binding affinity to human cloned GLP1R expressed in BHK cells. It is filed as cell-based. Put shortly: as §1
As for `CC(C)(C)[C@H]1CC[C@H](N(Cc2ccc(C(=O)NC[C@H](O)C(=O)O)cc2)C(=O)Nc2cc(C(F)(F)F)cc(C(F)(F)F)c2)CC1`, the IC50 came out at 4880 nM.
Still for that read-out and setting: the value for `CO[C@H](CNC(=O)c1ccc(CN(C(=O)Nc2cc(Cl)cc(Cl)c2)c2ccc(C3=CCCCC3)cc2)cc1)C(=O)O` was 21800 nM; that for `CC(C)(C)C1CCC(N(Cc2ccc(C(=O)NCCC(=O)O)cc2)C(=O)Nc2ccc(OC(F)(F)F)cc2)CC1` (configuration not stated) was 2540 nM; that for `O=C(O)CCNC(=O)c1ccc(CN(C(=O)Nc2cc(Cl)cc(Cl)c2)c2ccc(C3=CCCCC3)cc2)cc1` was 5000 nM.

In general, IC50 refers to the concentration that inhibits the measured activity by half. Read a high IC50 as weaker potency in that assay.
